This is a sample that favours compounds with a hit; in the whole collection about 3.5% have one here.
RGS4 block: human RGS4 inhibition; actives 0.45% (n = 310,000); P49798; B-score at 10 µM; AID 463165; HEK293 M3R/RGS4 inducible, Fluo-4 calcium flux; hits give high values; triggered by carbachol at its EC20;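 active = B-score, a plate-corrected calcium signal, over three deviations above library mean, with baseline fluorescence within five deviations of library mean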;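 note: RGS4 expression induced by doxycycline in cells with stable M3 receptor; B-score is computed from the integrated fluorescence ratio over baseline after carbachol; higher B-score means a larger calcium signal and so more RGS4 inhibition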
Target sequence (P49798 whole entry, looked up): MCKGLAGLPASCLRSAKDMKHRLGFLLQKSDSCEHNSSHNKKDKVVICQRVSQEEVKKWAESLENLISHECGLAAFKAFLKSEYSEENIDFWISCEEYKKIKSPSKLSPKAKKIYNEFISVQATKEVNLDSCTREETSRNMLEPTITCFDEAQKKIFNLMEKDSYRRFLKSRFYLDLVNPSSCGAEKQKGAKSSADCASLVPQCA
MrgX1 PAM: allosterically activates human MrgX1 receptor signaling | B-score at 10 µM | actives 0.63% (n = 310,000) | AID 588675 | Q96LB2 | MrgX1-HEK293, Fluo-4 calcium flux, FDSS; hits give high values;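 active = plate-corrected calcium response at least 3 library SD above typical, normal starting fluorescence, not activating the receptor alone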;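 note: compound read alongside a low EC10 to EC30 dose of BAM8-22 agonist; peak minus trough fluorescence over baseline measured at the second addition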
Target sequence (Q96LB2 whole entry, looked up): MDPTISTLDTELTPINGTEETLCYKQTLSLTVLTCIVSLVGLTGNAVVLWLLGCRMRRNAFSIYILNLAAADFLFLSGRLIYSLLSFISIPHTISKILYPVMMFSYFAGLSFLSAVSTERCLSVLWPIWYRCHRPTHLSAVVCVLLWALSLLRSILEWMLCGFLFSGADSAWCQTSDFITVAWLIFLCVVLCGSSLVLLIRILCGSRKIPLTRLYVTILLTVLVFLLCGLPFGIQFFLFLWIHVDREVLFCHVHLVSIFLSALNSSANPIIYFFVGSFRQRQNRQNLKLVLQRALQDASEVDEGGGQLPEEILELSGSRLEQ
MrgX1 antag: antagonists of human MrgX1 receptor; MRGX1-HEK293 calcium flux, Fluo-4, BAM8-22 antagonism; hits give low values; actives 1.3% (n = 310,000); AID 588676; Q96LB2; B-score at 10 µM;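 active = calcium-response B-score plate-corrected more than 3 library SD below zero, starting fluorescence within 5 deviations, no agonist response on first addition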;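 note: peak minus trough fluorescence over baseline after final BAM8-22 challenge near maximal dose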
MrgX1 agonist: human MrgX1 receptor agonism, primary screen; actives 0.44% (n = 310,000); B-score at 10 µM; Q96LB2; AID 588627; MrgX1-HEK293 cells, Fluo-4 calcium fluorescence, agonist mode; hits give high values;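 active = calcium response B-score plate-corrected fluorescence ratio at least 3 library SD, with starting fluorescence B-score inside 5 SD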
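Test system: HEK293 cells stably expressing human MrgX1 receptor; amount: 15,000 cells per well; doses: compound delivered in addition one of three; times: overnight plating before 1 h dye loading; detection: Fluo-4 NW calcium-flux fluorescence, kinetic read; read-out basis: B-scored fluorescence response ratio; controls: positive and negative controls per plate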
RGS4 pot: RGS4 potentiation or activation. B-score at 10 µM. HEK293 M3R/inducible RGS4, carbachol calcium flux Fluo4; hits give low values. actives 0.92% (n = 310,000);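 active = B-score of the integrated calcium signal more than 4 SD below the library mean, with starting fluorescence not abnormally high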;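 note: negative B-score means reduced calcium response which marks RGS4 activation or potentiation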
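Test system: HEK293 cells with stable M3R and inducible RGS4; also added: carbachol at ECmax as muscarinic agonist stimulus; schedule: dye loading 30 min 37 °C, buffer rest 30 min RT; technique: kinetic calcium fluorescence imaging with Fluo4-AM dye, 2 µM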
MrgX1 ant reconf: human MrgX1 receptor antagonism, re-confirmation screen. shares compounds with MrgX1 antag. MrgX1-HEK293, BAM8-22 calcium flux, Fluo-4; hits give low values. remaining BAM8-22 calcium response % of control (hits give low values), % at 10 µM. actives 19% (n = 2,300). AID 602420;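 active = remaining agonist calcium response no higher than 100% minus 3 SD of agonist-only control wells, with starting fluorescence near control levels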;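 note: agonist BAM8-22 given at a near maximal EC90 to ECmax level; peak minus minimum fluorescence divided by baseline after agonist addition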
HEK293 Ca flux: activity in parental HEK293 cells lacking MrgX1; fluorescence ratio F(max-min)/F0 at 10 µM; actives 2% (n = 4,000); Fluo-4 calcium fluorescence, FDSS; AID 624111; shares compounds with MrgX1 antag;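 active = duplicate-averaged calcium fluorescence ratio at least three times the standard deviation of buffer wells, a nonspecific response in parental cells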
HEK293 Ca counter: counter-screen for MrgX1 allosteric activators: effect in parental HEK293 cells; shares compounds with MrgX1 antag; parental HEK293 calcium flux, Fluo-4 fluorescence ratio; hits give high values; fluorescence ratio F(max-min)/F0 at 10 µM; actives 0.4% (n = 4,000);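 active = calcium fluorescence ratio, averaged over duplicates, at least 3 SD of the buffer-well ratio, meaning a nonspecific response in receptor-free cells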;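 note: untransfected parental HEK293 lacking MrgX1 used as counterscreen for MrgX1 allosteric activators; fluorescence change taken during the second addition on a kinetic imager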
HEK293 Ca cntr2: MrgX1 activator counter-screen hit in parental HEK293 cells. shares compounds with MrgX1 antag. Fluo-4 calcium fluorescence (FDSS); hits give high values. fluorescence ratio F(max-min)/F0 at 10 µM. actives 8.7% (n = 4,000). AID 624115;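 active = calcium fluorescence ratio at least three times the spread of buffer wells, meaning a non-specific response in parental cells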
Numbers without * were called inactive; i = inactive; / = not tested or not shown.

SMILES	RGS4 block	MrgX1 PAM	MrgX1 antag	MrgX1 agonist	RGS4 pot	MrgX1 ant reconf	HEK293 Ca flux	HEK293 Ca counter	HEK293 Ca cntr2
Cc1ccc(C(=O)NCC2CCCN2S(=O)(=O)c2cccs2)cc1C (stereo not given)	i	i	i	i	i	/	/	/	/
COC(=O)C1N[C@@H]([C@@H](NC(=O)COc2ccccc2)C(=O)Nc2ccc(OC)cc2)SC1(C)C (stereo not given in full)	i	i	i	i	i	/	/	/	/
Cc1ccc(-c2nnc(CSc3nnc(C)s3)o2)cc1	i	i	-5.9*	i	i	i	i	i	i
CCc1cc(=O)oc2c3c(cc(OCC(=O)NCCCOC)c12)OC(C)(C)CC3	i	i	i	i	i	/	/	/	/
Cc1oc(-c2cccs2)nc1CN1CCN(CC(C)C)C(CCO)C1 (stereo not given)	i	i	-4.5*	i	i	i	i	i	i
O=C(Nc1cccc(Cl)c1)c1ccccc1	/	i	i	i	/	/	/	/	/
COC(=O)C1CSC(C(=O)OC)N1C(=O)CN1CCN(c2ccccc2)CC1 (stereo not given)	i	i	-8.1*	i	i	77%*	i	i	i
COc1cc(C(=O)NCC2CCCN2S(=O)(=O)c2cccs2)cc(OC)c1OC (stereo not given)	i	i	-7.7*	i	i	i	i	i	i
COc1ccc(-c2nn(-c3ccccc3)cc2N)cc1	i	i	i	i	i	/	/	/	/
c1coc(CNc2c3c(nc4ccccc24)CCC3)c1	i	i	-5.5*	i	i	i	i	i	i
Cc1ccc(NCc2ccccc2F)cc1	i	i	-5.9*	i	i	i	i	i	i
CCn1c(=O)c([N+](=O)[O-])c(NCC(O)c2ccccc2)c2ccccc21 (stereo not given)	i	i	i	i	i	/	/	/	/
COc1ccccc1N1CCN(CC(=O)Nc2nc(C)c(C(=O)N(C)C)s2)CC1	i	i	i	i	i	/	/	/	/
CCOC(=O)c1sc(=NC(=O)CCS(=O)(=O)c2ccccc2)n(C)c1C	i	i	-5.7*	i	i	i	i	i	i
COc1ccc(NC2=C(Cl)C(=O)N(c3ccccc3)C2=O)c(OC)c1	i	i	i	i	i	/	/	/	/
Cc1ccc(C(=O)N2CCC(n3nccc3NC(=O)C3CCOC3)CC2)cc1 (stereo not given)	i	i	i	i	i	/	/	/	/
CCN(CC)C(=O)N1CCC(NC(=O)c2ccccc2)CC1	i	i	-7.5*	i	i	i	i	i	i
Cc1cc(Oc2ccccc2)nc(-c2ccccc2)n1	i	i	-4.5*	i	i	i	i	i	i
COc1ccc(CSCCNC(=S)Nc2ccccc2)cc1Cl	i	i	i	i	i	/	/	/	/
O=C(Nc1ccc(Br)cc1)Nc1ccccc1F	i	i	i	i	i	/	/	/	/
COC(c1ccccc1)c1nnc(CCC(=O)N2CCN(C3CCCC3)CC2)o1 (stereo not given)	i	i	-6.3*	i	i	i	i	i	i
CN(C)c1ccc(C2N(c3ccc(Cl)cc3)C(=O)C3CCCN32)cc1 (stereo not given)	i	i	-6*	i	i	i	i	i	i
Cc1ccc(-n2c(-c3ccncc3)nnc2-c2cccs2)cc1	i	i	-5.7*	i	i	i	i	i	i
O=C(Nc1cc(Cl)cc(Cl)c1)c1ccno1	i	i	-4.5*	i	i	i	i	i	i
O=C1CC(=O)N(CCc2ccccc2)C(=O)N1CCc1ccccc1	i	i	-11*	i	i	79%*	i	i	i
SMILES	RGS4 block	MrgX1 PAM	MrgX1 antag	MrgX1 agonist	RGS4 pot	MrgX1 ant reconf	HEK293 Ca flux	HEK293 Ca counter	HEK293 Ca cntr2
CCCCC(=O)NC1=C(C(=O)OC)SCC1	i	i	-4.9*	i	i	i	i	i	i
CCOC(=O)CNC(=O)CSc1ncnc2c1cnn2-c1ccccc1	i	i	-6.1*	i	i	i	i	i	i
CC(=O)c1sc(NC(=O)C2COc3ccccc3O2)nc1C (stereo not given)	i	i	i	i	i	/	/	/	/
CC(=O)NC(Cc1ccc(C)cc1)C(=O)NC1CCN(C(=O)NCc2ccccc2)CC1 (stereo not given)	i	/	/	/	i	/	/	/	/
CC(=O)N1CCN(C2=Nc3cccc4cccc2c34)CC1	i	i	i	i	i	/	/	/	/
CCOc1ccc(CNC(=O)c2ccc3c(c2)N(CC)CCS3)cc1	i	i	-6.6*	i	i	82%*	i	i	i
C[C@H]1CN=C(Nc2ccccc2)N1CC1CCCCC1	i	i	i	i	i	/	/	/	/
COc1ccc(Nc2nc(N)nc(CSc3nccc(C)n3)n2)cc1	i	i	-9.5*	i	i	i	i	i	i
CCOC(=O)C(NC(=O)c1ccccc1)(Nc1nnc(C)s1)C(F)(F)F (stereo not given)	i	i	-8.7*	i	i	i	i	i	i
Cc1cc(C)c2c(n1)SCC(=O)N2CC(=O)Nc1ccc(F)cc1	i	i	i	i	i	/	/	/	/
COCCN(C(=O)c1ccco1)c1nnc(-c2ccc(OC)c(OC)c2)s1	i	i	i	i	i	/	/	/	/
COc1ccc2c(=O)cc(-c3ccccc3F)oc2c1	i	i	i	i	i	/	/	/	/
COc1cccc(CN2C(=NC(=O)CCC3CCCC3)SC3CS(=O)(=O)CC32)c1 (stereo not given)	i	i	i	i	i	/	/	/	/
COc1cc(C(=O)NC(=S)Nc2ccc(Cl)cn2)cc(OC)c1OC	i	i	i	i	i	/	/	/	/
CCOC(=O)N1CCN(C(=O)c2cn(C)c3ccc(S(=O)(=O)N4CCOCC4)cc3c2=O)CC1	i	i	i	i	i	/	/	/	/
